# FAK inh: FAK (human) kinase inhibition | Q05397 | inhibition, %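 (tested at 7 µM)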 | AID 727 | biochemical FAK kinase activity assay | hit rate 0.84% among 97,000; in the data active = inhibition above about 19%
# Calb biofilm kill: kills Candida albicans biofilms; C. albicans biofilm + clotrimazole, Alamar Blue; inhibition, % at 6 µM; hit rate 0.14% among 85,000;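 active = inhibition above 20%; inactive = inhibition below 20%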;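 note: preformed 24 hr biofilms exposed to compound for 48 hr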
# PostGolgi yeast: growth inhibition of a yeast mutant, post-Golgi transport screen; post-Golgi transport phenotypic cell assay; inhibition, % at 10 µM; hit rate 0.9% among 98,000; AID 739;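 note: yeast cells grown in 1536-well plates; yeast grown about 18 h at 30C before absorbance read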
# PTK2B oligo ant: antagonists of human Pyk2 oligomerization; Q14289; Q293 cells, Pyk2 FERM NanoBiT luminescence; active compounds read low; z-score (the deposit names both 25 µM and 10 µM); hit rate 0.83% among 99,000; AID 1347419;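 active = Z-score of -3 or lower, scaled per plate to the spread of control and sample wells; inactive = z-score above -3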;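 note: negative z-score means lost luminescence so less FERM oligomerization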
# Ecoli tolC: E. coli tolC mutant growth inhibition | growth inhibition, % at 10 µM (by protocol) | hit rate 2.2% among 65,000 | E. coli BW25113 tolC mutant growth, OD615;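 active = growth inhibition at or above a cutoff equal to the mean over every tested compound plus 3 SD, cut at about 60% in these data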;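 note: growth measured after 20 h incubation at 37 °C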
#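 Test system – E. coli BW25113 ΔtolC::kan, tolC deletion mutant strain · Detection – OD at 615 nm · Buffer or medium – LB with kanamycin 50 µg/mL · Times – 20 h compound exposure of bacteria at 37 °C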
# PostGolgi ctrl: inhibits growth of the yeast control strain; efflux-deficient yeast background strain, growth absorbance A615, 16 h; inhibition, % at 10 µM; hit rate 5% among 98,000
# A number is an active result; n = inactive; x = not tested or not shown. The list is not random: actives were taken first. Their share in the collection is about 6.9%. Cut-off read from the data, not from the text of the source, unless noted: active = inhibition above about 30%; inactive = the rest.
SMILES,FAK inh,Calb biofilm kill,PostGolgi yeast,PTK2B oligo ant,Ecoli tolC,PostGolgi ctrl
O=C(Cn1c(O)c(/C=C2\C=Nc3ccc(Br)cc32)sc1=O)N1CCCC1,n,x,n,n,x,37
O=C(O)Cn1c(SCCOc2ccccc2F)nc2ccccc21,n,x,31,n,n,n
COC(=O)c1sccc1NC(=O)CSc1nnnn1-c1ccccc1C,n,26.9,n,n,x,n
CCCn1c(NC(=O)c2ccccc2)nc2ccccc21,n,n,n,n,n,39
O=C(NCC(c1cccnc1)N1CCN(c2ccccc2)CC1)C1CCCCC1 (centres undefined),n,n,46,n,n,n
Cc1noc(C)c1S(=O)(=O)N(CC(=O)Nc1ccc2c(c1)OCO2)c1ccc(C(C)C)cc1,n,n,n,x,n,n
Cc1cc(NC(=O)CSc2ncn(-c3ccccc3)n2)no1,n,n,n,n,n,33
Brc1cc(Br)c2nc(-c3ccc(N4CCOCC4)cc3)ccc2c1,n,x,n,n,x,36
Cc1nc2ccccc2c2oc(C(=O)N3CCc4ccccc43)cc12,x,n,x,x,n,x
COc1ccc(-n2ccc(-c3nn(-c4cccc(C(F)(F)F)c4)ccc3=O)n2)cc1,n,x,n,n,x,31
O=S(=O)(Nc1nc2ccccc2nc1N1CCN(c2ccccn2)CC1)c1ccc(Cl)cc1,n,x,n,n,83,57
N#Cc1c2n(c3c(=O)n(Cc4ccccc4)cnc13)CCCC2,n,n,n,n,n,n
Cc1cc(C)nc(SCc2nnc(SCC(=O)Nc3nccs3)n2C)n1,n,n,x,n,x,x
O=C1c2cnc3nc(SCc4ccc(Cl)cc4)nn3c2CC2c3ccccc3CCN12 (centres undefined),n,x,n,n,x,35
CC(C)(C)c1cc(CNC2CS(=O)(=O)C[C@@H]2O)cc(C(C)(C)C)c1O (some centres undefined),n,n,n,n,n,n
O=C(CSc1nnc2n1CCCN2C(=S)Nc1ccc(Cl)cc1)c1ccccc1,n,n,x,n,x,x
O=C(c1cc(-c2ccc(Cl)cc2)n(-c2ccc(Cl)c(Cl)c2)n1)N1CCOCC1,n,x,n,n,x,40
CN(C(=S)NC(=O)C1(C)CC1(Cl)Cl)c1ccccc1 (centres undefined),n,x,n,n,x,n
CCCNC(=O)c1c(N)n(-c2cccc(OC)c2)c2nc3ccccc3nc12,n,n,33,n,n,50
CCCCc1c(C)c2cc(C)ccc2[nH]c1=O,n,n,n,n,x,33
Brc1ccc2c(c1)OCCOCCOc1cc(Br)ccc1OCCOCCOCCO2,n,x,n,n,x,68
CCOC(=O)c1c(CN2CCN(c3ccccc3)CC2)oc2ccc(O)cc12,x,n,n,x,n,32
O=C(C(Cc1ccc(Cl)cc1)NS(=O)(=O)c1ccccc1)N1CC[C@@]2(O)CCCC[C@H]2C1 (some centres undefined),n,n,n,n,x,n
O=C(Nc1nnc(-c2ccccc2)o1)c1nc2ccccc2s1,x,n,x,x,73,x
CCc1c(C)c(C#N)c2nc3ccccc3n2c1NCCN(C)C,n,n,n,n,n,42
SMILES,FAK inh,Calb biofilm kill,PostGolgi yeast,PTK2B oligo ant,Ecoli tolC,PostGolgi ctrl
CCCCS(=O)(=O)C(=C1Nc2ccccc2N1)S(=O)(=O)CCCC,n,n,n,n,n,30
Cc1ccc(/C(N)=N/OC(=O)CCC2CCCCC2)cc1,n,x,n,n,x,n
CN1C=CC2=C(C#N)C(N)C(C#N)(C#N)C(c3ccccc3)C2C1 (centres undefined),n,n,n,-3.7,n,n
CCOc1ccc(Cl)cc1S(=O)(=O)N1CCN(c2ccc(F)cc2)CC1,n,n,n,n,n,33
COc1ccc(NS(=O)(=O)c2ccc(NS(=O)(=O)c3ccc(C)cc3)cc2)nn1,x,n,n,n,n,n
Cc1nc2ncnn2c(C)c1CCC(=O)Nc1ccc(S(=O)(=O)N2CCCCCC2)cc1,n,x,n,n,n,n
COc1ccc(CNc2oc(COc3ccccc3)nc2C#N)cc1,n,n,n,n,n,n
CCOc1ccc(Cl)cc1S(=O)(=O)N1CCN(c2ccc(C)c(C)c2)CC1,n,n,n,n,x,n
C(=C\c1ccccc1)/CSc1nnc(-c2cccnc2)o1,n,x,n,n,n,33
O=C(Cc1c(O)c2ccccc2[nH]c1=O)N(Cc1ccccc1)Cc1ccccc1,n,x,36,n,x,n
CCOC(=O)c1c(CN2CCN(C)CC2)oc2ccc(OC)cc12,n,n,n,n,n,n
Cc1cc(-c2nnc(SCC(=O)Nc3ccccc3C(F)(F)F)o2)c(C)n1-c1ccccc1,n,n,n,n,x,n
CC1CCCN(C(=O)CSCC(=O)Nc2nc(-c3cccs3)cs2)C1 (centres undefined),n,n,n,x,n,64
S=C(c1ccc(Br)cc1)N1CCN(Cc2ccccc2)CC1,n,x,n,n,x,33
CC(C)CN1C(=O)c2ccc(NC(=O)c3cccs3)cc2C1=O,n,n,n,n,x,n
Cn1cnnc1SCC(=O)n1c2ccccc2c2ccccc21,n,n,n,n,n,n
CCN1C(=O)CSC1=NC1C2CC3CC(C2)CC1C3 (centres undefined),n,x,n,n,88,n
N#Cc1nc(Cc2cccc3ccccc23)oc1NCCCN1CCOCC1,n,n,n,n,n,n
COC(=O)c1ccc(O)c(Sc2cc(C(=O)OC)ccc2O)c1,n,n,n,n,87,n
CCOc1ccc(-c2[nH]ncc2-c2ccc(OC)c(OC)c2)c(O)c1,n,n,n,n,n,n
Oc1ccc(/C=C/c2nc(-c3ccccc3O)n(-c3ccccc3)n2)cc1,n,x,n,n,x,38
CCCn1c(NC(=O)C2CCN(S(=O)(=O)c3cccs3)CC2)nc2ccccc21,n,n,n,n,n,32
COc1ccc(C(=O)OCn2nnc3ccccc3c2=O)cc1OC,n,x,n,n,n,n
CCn1c(=NC(=O)CN2C(=O)CCC2=O)sc2c(OC)ccc(OC)c21,n,x,n,x,n,n
COc1ccc(/C=N/NC(=O)c2nc(-c3ccccc3)n(-c3ccccc3)n2)cc1OC,x,x,x,n,x,x
SMILES,FAK inh,Calb biofilm kill,PostGolgi yeast,PTK2B oligo ant,Ecoli tolC,PostGolgi ctrl
Cc1ccccc1OCC(=O)N1N=C(C(F)(F)F)CC1(O)C(C)(C)C (centres undefined),n,n,x,n,x,x
CCSc1nnc(NC(=O)C(CC)Oc2ccccc2)s1 (centres undefined),x,n,n,n,n,n
Cn1cc(C(=O)c2ccc(Cl)cc2)cc1-c1nc2ccccc2n1C,n,n,n,n,n,40
COc1ccccc1-c1nc(C#N)c(NCc2ccc(F)cc2)o1,n,n,n,n,n,41
N#Cc1c(NC(=O)c2ccc(Cn3cc(Br)cn3)o2)sc2c1CCCCC2,n,n,n,n,x,35
O=C(c1ccco1)N1CCN(C(=O)c2ccc(COc3ccc4c(c3)CCC4)o2)CC1,n,n,n,n,x,n
CCOC(=O)c1cnn(-c2c(Cc3ccccc3)c(C)nc3c(-c4ccccc4)c(C)nn23)c1N,n,n,n,-4,x,n
O=C(c1cc(-c2ccccc2)on1)N1CCN(Cc2ccc3c(c2)OCO3)CC1,n,n,n,n,65.8,n

# Screens deposited in PubChem BioAssay by several laboratories.
